Bioassay records from PubChem BioAssay.
Rows were chosen to be rich in hits. Some 3.5% of all compounds tested hit in one or more screens of this group.
Env fusion inh: inhibitors of HIV Env-mediated cell fusion; HeLa-JRFL Env/CEM21 cell fusion, luciferase; inhibition, % at 12.3 µM; 1.1% of 360,000 active; AID 651610;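 active = mean replicate inhibition score of at least 50 and every replicate individually at or above 50; inconclusive = only one of the two criteria met; inactive = mean below 50 and not all replicates reaching 50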;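 also: 0% = plate neutral controls and 100% = maraviroc near 300 nM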
rRNA inh HTS: selective bacterial rRNA inhibition in E. coli. E. coli WT GFP vs humanized-ribosome RFP mutants, fluorescence, 24 h; active compounds read low; DMSO median 0, no signal -100. GFP signal change (wild-type ribosome), % (no concentration beside the values). 1.6% of 350,000 active. AID 720706;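 active = significant combined selectivity score with lowered wild-type GFP, culture density cut under 30%, mutant RFP and density less affected; inactive = any of these conditions unmet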
PglD DTNB: PglD (C. jejuni) enzyme inhibition. inhibition, % at 12.5 µM. 0.098% of 360,000 active. purified PglD enzyme, DTNB colorimetric CoA detection. AID 602405; in the data active = inhibition above about 16%, passing the limit was not always enough; inconclusive = no clear call, values can overlap the other calls
DENV2 CPE: protects cells from dengue virus 2 cytopathic effect; DENV2-infected cells, cytopathic effect rescue, plate reader; CPE inhibition, % at 9.99 µM; 1.7% of 350,000 active; AID 651640; in the data active = CPE inhibition above about 20%, passing the limit was not always enough; inconclusive = no clear call, values can overlap the other calls; tested in BHK-21 cells;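 also: 0% = median of neutral control wells and 100% = median of positive control wells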
PGC1a acetyl inh: PGC1a acetylation modulation, inhibitor mode | U2OS PGC1a acetylation, AlphaScreen anti-acetyl-lysine; with virally co-expressed GCN5 acetyltransferase | inhibition, % at 15.6 µM | 0.17% of 350,000 active | AID 651687;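 active = every replicate shows inhibition of at least 40%; inconclusive = mean inhibition at least 40% but some replicate below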;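 also: 0% = neutral control wells and 100% = positive control wells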
FN deposit inh: fibronectin deposition inhibition; AH1F fibroblasts, Alexa488-fibronectin deposition fluorescence, overnight; inhibition, % at 12.6 µM; 0.086% of 350,000 active; AID 743247;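 active = mean inhibition across replicates of 30% or more, regardless of how many single replicates reach that level; inconclusive = mean under 30% yet at least half of replicates reach 30%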;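 also: positive control wells lacked labelled fibronectin entirely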
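Material: AH1F fibroblast monolayer depositing Alexa488-labelled fibronectin into matrix | Input: 10000 AH1F cells/well | Medium: DMEM plus 2% serum, read in PBS | Reagent: Alexa488-fibronectin, 24 nM final in well | Compound dosing: One dose per compound, pinned | Schedule: 1 h adhesion, overnight exposure | Measured by: Fluorescence at 485 nm excitation, 525 nm emission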
Starred values were filed as active, the others as inactive; ? = inconclusive; nt = no result given; ! = not active in a repeat; [ ] = dose if it differs, or a comment.

SMILES	Env fusion inh	rRNA inh HTS	PglD DTNB	DENV2 CPE	PGC1a acetyl inh	FN deposit inh
C[C@@H]1CN([C@H](C)CO)C(=O)c2cccc(NC(=O)Nc3ccc4c(c3)OCO4)c2O[C@@H]1CN(C)Cc1ccc(C(F)(F)F)cc1	-142[16.7 µM]	-6	0	36*	5	nt
CC(C)c1ccc(-c2csc3ncnc(N4CCN(C)CC4)c23)cc1	37	-28*	-1	14	1	-3
O=C(Nc1cccc(F)c1)N[C@H]1CC[C@@H](CCNS(=O)(=O)c2cccc(Cl)c2)O[C@H]1CO	96*[16.7 µM]	2	-169	1	2	nt
O=C(Nc1ccc(N2CCOCC2)cc1)c1cc2c(s1)CCCC2	-22	-26	nt	4	4	nt
C[C@H]1CN([C@@H](C)CO)C(=O)c2cc(C3=CCCC3)cnc2O[C@H]1CN(C)C(=O)c1ccncc1	nt	4	nt	-6	9	-1
CC(C)NC(=O)N(C)C[C@@H]1Oc2ccc(N)cc2C(=O)N(C)C[C@@H]1C	nt	2	nt	nt	nt	-1
O=c1c2ccccc2c(C=NCCCN2CCOCC2)c(O)n1Cc1ccc2c(c1)OCO2	10	-29*	nt	0	nt	3
CSc1ccc(N=Nc2c(C)[nH]n(C)c2=O)cc1	-42	-24*	nt	-4	2	-6
COc1ccc(OCC(=O)NNc2c3ccccc3nc3ccccc23)cc1	59*	nt	-1	nt	-7	-1
Cc1noc(C)c1NC(=O)Nc1ccc2c(c1)C(=O)N([C@@H](C)CO)C[C@@H](C)[C@@H](CN(C)Cc1ccc(Cl)c(Cl)c1)OCCCC[C@@H](C)O2	-41[16.7 µM]	-9	0	30*	14	nt
C[C@H]1CN([C@@H](C)CO)C(=O)c2cc(NC(=O)CCCCCC(=O)Nc3ccccc3N)ccc2O[C@H]1CN(C)C(=O)Nc1ccc(F)cc1	nt	2	nt	35*	-2	nt
C#CC(=O)N(c1ccc(OC)c(OC)c1)C(C(=O)NC1CCCC1)c1cccs1 (stereo not given)	nt	-28*	1	nt	103*	nt
CCCCCCCCCC[n+]1cccc2c3ccccc3ccc21	59*	-56	nt	-2	13	-7
Cc1ccc(C(=O)NCC(=O)NCC(c2cccs2)N2CCOCC2)cc1 (stereo not given)	-20	5	-4	-4	1	-6
Cc1ccc(S(=O)(=O)Nc2ccc3c(c2)CC(=O)N([C@@H](C)CO)C[C@H](C)[C@@H](CN(C)C(=O)Nc2cccc4ccccc24)O3)cc1	8[16.7 µM]	4	2	33*	-9	nt
Cc1ccc(S(=O)(=O)N(C)C[C@H]2OCCCC[C@H](C)Oc3ccc(NC(=O)Nc4ccccc4)cc3C(=O)N([C@H](C)CO)C[C@H]2C)cc1	3[16.7 µM]	-3	-1	-4	-3	-2
O=C(Nc1ccccc1)c1ccc(CN2CCc3ccccc3C2)cc1	61*	13	nt	-4	7	5
COc1ccc(CNC(=O)C[C@H]2CC[C@@H](NC(=O)Nc3ccc4c(c3)OCO4)[C@@H](CO)O2)cc1	31[16.7 µM]	-1	3	-7	-5	-12
COc1cccc(-c2cccc(-c3nc(C(=O)O)cc4c3[C@H](CCO)N(S(=O)C(C)(C)C)C4)c2)c1 (stereo not given in full)	5[16.7 µM]	-2	-1	-4	15	6
O=C(CCc1nc2ccccc2c(=O)[nH]1)N1CCCc2ccccc21	nt	6	nt	53*	5	-3
CN1CCN(C(=O)C[C@@H]2C[C@@H]3c4cc(NC(=O)C5CCOCC5)ccc4O[C@@H]3[C@H](CO)O2)CC1	10[16.7 µM]	4	0	-3	-11	6
Cc1nn(-c2ccccc2)c(C)c1CN(C)C(=O)c1ccc(S(=O)(=O)NCc2ccco2)cc1	-2	-33*	4	-4	nt	-4
CCOC(=O)C1=CC[C@H]2c3c(c4ccc(OC)cc4n3C)C(=O)C1N2S(=O)(=O)c1ccc(C)cc1	22	-2	8	31*	9	-9
O=C(c1ccccn1)N1C[C@@H]2[C@H](c3ccccc31)[C@H](CO)N2C(=O)Nc1ccccc1	nt	4	3	2	0	nt
CCCCNC(=O)C1C(c2ccc(C(F)(F)F)cc2)=Nc2ccccc2N1C(=O)c1cccc(C(F)(F)F)c1 (stereo not given)	26	3	nt	-17	nt	-3
SMILES	Env fusion inh	rRNA inh HTS	PglD DTNB	DENV2 CPE	PGC1a acetyl inh	FN deposit inh
Cc1cnccc1CN(C)Cc1cn(C)nc1-c1ccc(Oc2ccccc2)cc1	31	-57	nt	-2	-2	3
CCOc1ccc2nc(N3CCCCCC3)sc2c1	nt	-32*	2	-4	-6	nt
O=C(COC(=O)c1ccc2c(c1)OCO2)NC1CCCCC1	5	nt	-3	21*	-8	0
C[C@H](CO)N1C[C@H](C)[C@H](CN(C)CC2CC2)Oc2c(cccc2N(C)C)C1=O	-8[16.7 µM]	-1	-3	44*	3	-8
N#C[C@@H]1[C@H](c2ccccc2-c2ccc(F)cc2)[C@H](CO)N1C(=O)NC1CCCC1	nt	-9	nt	-6	-13	1
C[C@@H]1CN([C@H](C)CO)C(=O)Cc2cc(NC(=O)Nc3cccc4ccccc34)ccc2O[C@H]1CN(C)S(=O)(=O)c1ccc(Cl)cc1	-12[16.7 µM]	2	-2	-7	-5	-3
CCCOc1ccc(C(=O)Nc2ccc(S(=O)(=O)N3CCN(C)CC3)cc2)cc1	-10	0	-4	9	-11	13
C/C=C/c1cnc2c(c1)C(=O)N([C@@H](C)CO)C[C@H](C)[C@@H](CN(C)C(=O)C1CCOCC1)O2	nt	2	-3	4	11	nt
CCOc1ccc(CCN2C(=S)N([C@@H](Cc3ccc(O)cc3)CN3CCC[C@@H]3CN3C(=S)NC[C@@H]3CC(C)C)C[C@@H]2Cc2ccccc2)cc1	-148	10	-2	1	3	7
COCC(=O)Nc1ccc2c(c1)C(=O)N(C)C[C@@H](OC)[C@H](C)CN(C(=O)Cc1ccccn1)[C@H](C)CO2	nt	2	-4	-3	5	0
CCN1CCN(c2ccc(S(=O)(=O)N3CCCCC3)cc2NC(=O)c2ccc(C)c(C)c2)CC1	10	-22	1	38*	-10	3
C=CCn1c(COc2ccccc2)nc2ccccc21	-73	-27*	1	-2	nt	-6
CN1[C@@H]2c3ccc(/C=C/c4ccccc4)c(=O)n3C[C@@H]2[C@@H](CO)[C@@H]1C(=O)N1CCOCC1	nt	-1	-1	-5	-17	nt
CCCCN1C(=O)C(CC(=O)NC2CC2)CC(C(=O)N(CC)CC)=C1C (stereo not given)	-1	8	-2	23*	-8	-4
C[C@H](CO)N1C[C@H](C)[C@H](CN(C)S(=O)(=O)c2ccc(Cl)cc2)Oc2ccc(NS(=O)(=O)c3ccccc3)cc2C1=O	41[16.7 µM]	1	nt	nt	-6	nt
CCOc1ccc(CN2CCN(CCCc3ccccc3)CC2CCO)cc1 (stereo not given)	10	1	-6	22*	nt	-4
COc1ccccc1-c1nn2c(-c3ccco3)nnc2s1	nt	-22*	3	nt	3	nt
